Source: article PMC3665732 (Chemical biology & drug design, 2013)

Legend:
[1] = test system: Albino Swiss mice; assay: Locomotor activity test; type: in vivo; settings: 8 20 mg/kg, 10 5 mg/kg, 12 10 mg/kg; ip 30 min before the test; first 6 minutes; vehicle 554 ± 46
[2] = test system: Albino Swiss mice; assay: Forced swim test; type: in vivo; settings: 30 min before the test; for antidepressant effect in the forced swim test (in words): mice, ip
In short: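 Male Albino Swiss mice (24-28 g), kept at 20 ± 1°C with free food and water and used once. Test compound was injected 30 min before the session. Each mouse swam 6 min in a glass cylinder (25 cm high, 10 cm diameter) holding 6 cm of water at 23-25°C. An observer timed immobility (floating, small head-keeping movements) over the last 4 min, after 2 min habituation. Mean ± SEM; Dunnett's test vs vehicle.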

SMILES	Locomotor activity 6 minutes (number of light beam crossings ± S.E.M.) [1]	reduction in mice immobility time ([2]; 20 mg/kg ip)	antidepressant effect in the forced swim test (in words) [2]	reduction in mice immobility time ([2]; 5 mg/kg ip)	reduction in mice immobility time ([2]; 10 mg/kg ip)
CCCCCCCCN1CCN(c2ccc3cc([N+](=O)[O-])ccc3n2)CC1 [Compound 8, 2-(4-Octyl-piperazin-1-yl)-6-nitroquinoline]	453 ± 41	15%	moderate antidepressant activity	–	–
CCCCCCCCCN1CCN(c2ccc3cc([N+](=O)[O-])ccc3n2)CC1 [Compound 9, 2-(4-Nonyl-piperazin-1-yl)-6-nitroquinoline]	–	–	ineffective	–	–
CCCCCCCCCCN1CCN(c2ccc3cc([N+](=O)[O-])ccc3n2)CC1 [Compound 10, 2-(4-Decylo-piperazin-1-yl)-6-nitroquinoline]	239 ± 41	–	moderate antidepressant activity	12%	–
CCCCCCCCCCCN1CCN(c2ccc3cc([N+](=O)[O-])ccc3n2)CC1 [Compound 11, 2-(4-Undecyl-piperazin-1-yl)-6-nitroquinoline]	–	–	ineffective	–	–
CCCCCCCCCCCCN1CCN(c2ccc3cc([N+](=O)[O-])ccc3n2)CC1 [Compound 12, 2-(4-Dodecyl-piperazin-1-yl)-6-nitroquinoline]	628 ± 55	–	moderate antidepressant activity	10%	8%
